Assay results as given in ChEMBL document CHEMBL4152210, “Design, synthesis, anti-lung cancer activity, and chemosensitization of tumor-selective MCACs based on ROS-mediated JNK pathway activation and NF-κB pathway inhibition” (Eur J Med Chem, 2018).
Activity calls are given as the source filed them. The rule behind the calls is not given here.

Tests used:
[1] = target: Mitogen-activated protein kinase 8/9 (Homo sapiens) (UniProt P45983+P45984); test: Induction of JNK 1/2 phosphorylatyion in human A549 cells after 6 hrs by Western blot analysis; assay type: cell-based
Summary of the method: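 A549 exposed at 10 µM for varying times, or at various concentrations for 6 h. Inhibition arms pretreated 1 h with SP600125 (10 µM) or NAC (5 mM) before 10 µM for 6 h. Lysates run on 10% SDS-PAGE and transferred to PVDF. p-JNK probed, GAPDH as loading control.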

[2] = Selectivity index, ratio of IC50 for human HL7702 cells to IC50 for human NCI-H1650 cells; assay type: toxicity
Summary of the method: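 Selectivity index taken as the logarithm of the ratio of the HL7702 IC50 to the cancer-line IC50. […] Not calculated when an IC50 was lacking.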

A549 [3] = test: Chemosensitization activity in human A549 cells assessed as inhibition of clonogenic growth at 0.25 uM in presence of 0.25 uM cisplatin incubated for 2 days followed by replacement of growth media and measured after 8 days by crystal violet staining-based assay relative to control; assay type: functional
Summary of the method: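 A549 seeded at 1000 cells per well in 6-well plates, exposed to drug alone or combined with cisplatin or 5-Fu over a concentration series. Drug-containing medium replaced after 2 days. After a further 8 days, fixed with 1% methanol/1% formaldehyde and stained with 0.5% crystal violet. Percent inhibition at each concentration calculated relative to control.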

[4] = target: T1, NF-kappa-B inhibitor alpha (Homo sapiens) (UniProt P25963); test: Inhibition of TNF-alpha induced IkappaBalpha degradation in human A549 cells at 1 to 10 uM preincubated for 1 hr followed by TNF-alpha addition and measured after 15 mins by Western blot analysis; assay type: cell-based
T1 sequence (whole entry): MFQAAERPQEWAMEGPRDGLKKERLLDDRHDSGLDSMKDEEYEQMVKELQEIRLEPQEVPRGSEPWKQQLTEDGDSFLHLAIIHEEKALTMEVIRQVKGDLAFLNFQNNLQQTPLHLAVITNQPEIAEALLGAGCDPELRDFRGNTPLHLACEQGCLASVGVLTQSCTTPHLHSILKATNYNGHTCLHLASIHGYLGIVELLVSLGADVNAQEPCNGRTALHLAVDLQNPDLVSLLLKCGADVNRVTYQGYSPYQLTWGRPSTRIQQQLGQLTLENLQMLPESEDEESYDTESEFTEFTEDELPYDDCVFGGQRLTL
Summary of the method: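 A549 preincubated 1 h at 1, 5 or 10 µM, or with BMS345541 (20 µM), then stimulated with TNFα (1 ng/mL) for 15 min. NAC arm: 5 mM NAC for 1 h, then 10 µM for 1 h. IκBα detected by western blot, GAPDH as loading control.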

NCI-H1650 = test: Cytotoxicity against human NCI-H1650 cells assessed as reduction in cell viability after 72 hrs by MTT assay; assay type: functional, cell-based; conditions: NCI-H1650, 72 h
Summary of the method: (§1)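 Cells in RPMI 1640 with 10% heat-inactivated FBS and penicillin/streptomycin at 37 °C, 5% CO2. Seeded at 4000 per well, adhered overnight, then exposed to graded compound concentrations in triplicate wells for 72 h. MTT (5 mg/mL stock) added for 4 h, dissolved in DMSO, A490 read. IC50 is the concentration reducing viability by 50% versus untreated control.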

A549 [5] = test: Induction of ROS generation in human A549 cells at 10 uM preincubated with NAC for 1 hr followed by compound addition and measured after 9 hrs by DCFDA staining based flow cytometric analysis; assay type: functional, cell-based
Summary of the method: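 A549 (6 × 10^5 per 60 mm dish) exposed to 10 µM over a time course up to 12 h, or at 1, 5 or 10 µM for 9 h. Optional NAC (5 mM) pretreatment for 1 h before 10 µM for 9 h. Cells loaded with DCF-DA (10 µM) for 30 min at 37 °C in the dark, washed, and read by flow cytometry.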

[6] = target: T2, Inhibitor of nuclear factor kappa-B kinase subunit beta (Homo sapiens) (UniProt O14920); test: Inhibition of cisplatin-induced IKK-beta phosphorylation in human A549 cells at 1 to 10 uM preincubated for 1 hr followed by cisplatin addition and measured after 24 hrs by Western blot analysis; assay type: cell-based
T2 sequence (whole entry): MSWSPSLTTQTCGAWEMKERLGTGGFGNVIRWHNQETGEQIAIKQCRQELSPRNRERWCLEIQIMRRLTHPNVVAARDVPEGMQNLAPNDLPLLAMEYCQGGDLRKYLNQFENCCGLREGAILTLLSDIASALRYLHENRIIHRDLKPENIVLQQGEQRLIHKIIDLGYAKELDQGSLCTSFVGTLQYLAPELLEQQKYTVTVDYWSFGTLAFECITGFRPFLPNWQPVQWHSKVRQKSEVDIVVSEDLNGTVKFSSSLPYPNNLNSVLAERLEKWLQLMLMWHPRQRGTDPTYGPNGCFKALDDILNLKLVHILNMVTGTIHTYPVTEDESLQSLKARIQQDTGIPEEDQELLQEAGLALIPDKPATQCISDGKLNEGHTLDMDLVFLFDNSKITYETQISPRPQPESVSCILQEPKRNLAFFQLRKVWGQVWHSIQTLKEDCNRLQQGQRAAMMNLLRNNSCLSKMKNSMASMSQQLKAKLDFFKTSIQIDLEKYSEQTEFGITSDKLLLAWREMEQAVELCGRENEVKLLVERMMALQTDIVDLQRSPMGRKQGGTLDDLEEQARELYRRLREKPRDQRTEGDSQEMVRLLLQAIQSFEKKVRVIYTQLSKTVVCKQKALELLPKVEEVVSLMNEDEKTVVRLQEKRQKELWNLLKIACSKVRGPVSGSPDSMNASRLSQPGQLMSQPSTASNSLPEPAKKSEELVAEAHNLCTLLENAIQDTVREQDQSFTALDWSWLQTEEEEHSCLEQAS
Summary of the method: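 A549 pretreated 1 h at 1, 5 or 10 µM, or with BMS345541 (20 µM), then exposed to cisplatin (20/3 µM) for 24 h. p-IKKβ assessed by western blot.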

A549 [7] = test: Induction of apoptosis in human A549 cells assessed as increase in PARP level after 24 hrs by Western blot analysis; assay type: functional, cell-based
Summary of the method: (§2)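 A549 treated at 1, 5 or 10 µM, or with BMS345541 (20 µM), for 24 h. Cleaved PARP and Bax detected by western blot (10% SDS-PAGE, PVDF, 5% milk block, HRP secondary).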

A549 [8] = test: Induction of apoptosis in human A549 cells at 10 uM pretreated with 5 mM NAC for 1 hr followed by compound addition and measured after 24 hrs by Annexin V-FITC/propidium iodide staining based flow cytometric analysis; assay type: functional, cell-based
Summary of the method: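 A549 treated 24 h at 1, 5 or 10 µM, with BMS345541 20 µM as control. Inhibitor arms pretreated 1 h with NAC (5 mM) or SP600125 (10 µM) before 10 µM. Cells harvested with EDTA-free trypsin, stained with FITC Annexin V and PI for 15 min at room temperature in the dark, analysed by flow cytometry.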

A549 [9] = test: Induction of apoptosis in human A549 cells assessed as increase in Bax level at 1 to 10 uM after 24 hrs by Western blot analysis; assay type: functional, cell-based; summary of the method: as §2
L02 = test: Cytotoxicity against human HL7702 cells assessed as reduction in cell viability after 72 hrs by MTT assay; assay type: cell-based; conditions: L02, 72 h; summary of the method: as §1

Mitogen-activated protein kinase 8/9 (Homo sapiens), sequence (P45983 whole entry, looked up): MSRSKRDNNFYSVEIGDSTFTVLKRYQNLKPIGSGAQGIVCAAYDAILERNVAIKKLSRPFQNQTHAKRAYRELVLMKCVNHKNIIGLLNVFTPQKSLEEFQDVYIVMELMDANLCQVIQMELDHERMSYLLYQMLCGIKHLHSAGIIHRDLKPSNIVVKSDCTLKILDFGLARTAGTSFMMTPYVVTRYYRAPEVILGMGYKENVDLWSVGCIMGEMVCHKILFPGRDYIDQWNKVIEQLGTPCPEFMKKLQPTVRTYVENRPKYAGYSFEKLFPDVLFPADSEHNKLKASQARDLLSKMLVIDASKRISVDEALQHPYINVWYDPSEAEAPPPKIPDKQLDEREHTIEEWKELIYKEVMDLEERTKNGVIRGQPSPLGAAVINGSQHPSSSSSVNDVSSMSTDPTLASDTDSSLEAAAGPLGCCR
Mitogen-activated protein kinase 8/9 (Homo sapiens), sequence (P45984 whole entry, looked up): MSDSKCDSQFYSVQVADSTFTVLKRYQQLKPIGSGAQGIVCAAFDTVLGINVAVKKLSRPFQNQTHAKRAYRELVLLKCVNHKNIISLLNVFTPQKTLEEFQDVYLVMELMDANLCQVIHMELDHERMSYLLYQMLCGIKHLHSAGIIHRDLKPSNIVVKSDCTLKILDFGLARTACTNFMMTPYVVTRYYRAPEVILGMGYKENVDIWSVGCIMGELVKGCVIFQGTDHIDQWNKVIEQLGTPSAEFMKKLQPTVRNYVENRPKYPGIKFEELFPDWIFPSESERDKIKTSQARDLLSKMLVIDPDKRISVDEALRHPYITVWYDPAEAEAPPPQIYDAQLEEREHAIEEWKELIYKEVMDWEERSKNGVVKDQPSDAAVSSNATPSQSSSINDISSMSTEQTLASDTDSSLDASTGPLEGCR

- Activity [1]: Dose-dependent effect
- inhibition [4]: Active
- inhibition [6]: Active
SMILES: COc1cc(/C=C2\CN(C)C/C(=C\c3cc(OC)c(OC)c(OC)c3)C2=O)cc(OC)c1OC
- log(RatioIC50) [2]: 1.25
- inhibition at 0.25 µM (A549 [3]): 51%
- IC50 (NCI-H1650): 1.5 µM
- Activity (A549 [5]): inactive
- Activity (A549 [7]): Dose-dependent effect
- Activity (A549 [8]): inactive
- Activity (A549 [9]): Active
- IC50 (L02): 26.4 µM
